Results as given in article PMC4574835 (British Journal of Clinical Pharmacology, 2015).

Columns and labels:
Population PK model = type: in vivo, human
[1] = tested on: viral strains harboring major integrase resistance mutations selected for by raltegravir and elvitegravir; details: in vitro; mutations selected for by RAL and EVG; cited from earlier work
[2] = tested on: organic cation transporter, OCT2; details: cited from earlier work
[3] = Individual predicted steady-state PK parameters; type: in vivo, human; details: for Tmax / AUC / Cmax: human, plasma, oral; for AUC: AUC(0-τ); for AUC / Cmax / Cτ: steady state
Method in brief: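 Individual parameters were empirical Bayes estimates from the final population model, using each subject's actual dose after repeat dosing. AUC(0-τ) was Dose/([CL/F_i]/F). Cmax, tmax and Cτ came from simulated steady-state concentration–time profiles using individual parameters, assuming no inter-occasion variability and zero residual variability. Summary statistics were computed.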

[4] = Exploratory PK-PD relationship, safety endpoints; type: in vivo, human; details: AUC(0-τ), Cmax and Cτ; except serum creatinine and CRCL
Method in brief: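 This was an exploratory graphical analysis in phase 2b/3 treatment-naive patients. Individual predicted steady-state Cτ, Cmax and AUC(0-τ) came from the final population model, using actual doses and assuming no inter-occasion variability. They were plotted against change from baseline in serum creatinine, creatinine clearance, urine albumin:creatinine ratio, ALT and total bilirubin, both as maximal change over 48 weeks and as change at week 48.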

[5] = NONMEM point estimate, inter-individual variability
[6] = NONMEM point estimate, listed as DTG
[7] = 10 mg, ING111521, 10 mg once daily, geometric mean (95% CI)
[8] = 10 mg, SPRING-1, 10 mg once daily, geometric mean (95% CI)
[9] = 50 mg, ING111521, 50 mg once daily, geometric mean (95% CI)
[10] = 50 mg, SPRING-2, 50 mg once daily, geometric mean (95% CI)

In the case of `C[C@@H]1CCO[C@H]2Cn3cc(C(=O)NCc4ccc(F)cc4F)c(=O)c(O)c3C(=O)N12` [dolutegravir, Dolutegravir], the “ALAG (absorption lag-time)” value (Population PK model; NONMEM point estimate) is reported as 0.263 h, the “ka (absorption rate constant)” value (Population PK model; NONMEM point estimate) is reported as 2.24 h^–1 and the “F ∼ 10 mg” value (Population PK model; NONMEM point estimate, factor on F for 10 mg dose) is reported as 1.24. The “F ∼ GENDER” value (Population PK model; NONMEM point estimate, factor on F for females) was 1.21, the “ω^2V (variance of random effect of V/F)” value (Population PK model; [5]) was 0.0188 and the “ω^2ka (variance of random effect of ka)” value (Population PK model; [5]) was 0.224. For the same molecule, the “ALAG (absorption lag-time)” value (Population PK model; [6]) was 0.263 (0.0942, 0.432) h, the “ka (absorption rate constant)” value (Population PK model; [6]) was 2.24 (1.56, 2.92) h^–1 and the “V/F ∼ WT” value (Population PK model; NONMEM point estimate, power coefficient (WT/70)) was 0.768. For the same molecule, the “σ^2prop (proportional residual error)” value (Population PK model; NONMEM point estimate, residual variability) was 0.0704, the “CL/F range over age in analysis population” value (Population PK model; age 18–68 years) was 0.772–0.998 l h^–1 and the ALAG (Population PK model; bootstrap median, 1000 runs) was 0.262 h. The CL/F (Population PK model; bootstrap median, 1000 runs) was 0.901 l h^–1, the “F ∼ 10 mg” value (Population PK model; bootstrap median, 1000 runs) was 1.24 and the “F ∼ GENDER” value (Population PK model; bootstrap median, 1000 runs) was 1.21. The V/F (Population PK model; bootstrap median, 1000 runs) was 17.4 L, the “V/F ∼ WT” value (Population PK model; bootstrap median, 1000 runs) was 0.774 and the ka (Population PK model; bootstrap median, 1000 runs) was 2.21 h^–1. The “σ^2prop” value (Population PK model; bootstrap median, 1000 runs) was 0.0698, the “ω^2CL” value (Population PK model; bootstrap median, 1000 runs) was 0.0539 and the “ω^2V” value (Population PK model; bootstrap median, 1000 runs) was 0.0182. The “ω^2ka” value (Population PK model; bootstrap median, 1000 runs) was 0.217, the “Increase in CL/F for study ING111521” value (Population PK model; compared with SPRING-1 and SPRING-2) was 35% and the “Oral bioavailability (F) higher in female subjects” value (Population PK model; compared with males, mean) was 21%. For the same molecule, the Vd/F (Population PK model; human, plasma, oral) was 17.4 L, the “Apparent clearance higher in current smokers” value (Population PK model; vs non-current smokers, mean) was 16% and the “CL/F range over weights in analysis population” value (Population PK model; weight 39–135 kg) was 0.697–1.20 l h^–1. The “V/F range over weights in analysis population” value (Population PK model; weight 39–135 kg) was 11.1 to 28.8 L, the “Activity against viral strains harboring major integrase resistance mutations” value [1] was “retains activity” and the “Inhibition of OCT2” value [2] was “known to inhibit”. For the same molecule, the Tmax [3] was about 2 h, the Tmax ([3]; 10 mg) was 1.66 h and the AUC [3, 7] was 9330 ng·h/mL. It also gave an AUC [3, 8] of 14300 ng·h/mL, a Cmax [3, 7] of 691 ng/mL and a Cmax [3, 8] of 957 ng/mL. It also gave a Tmax ([3]; 50 mg) of 1.94 h, an AUC [3, 9] of 41300 ng·h/mL and an AUC ([3]; 50 mg, SPRING-1, 50 mg once daily, geometric mean (95% CI)) of 53800 ng·h/mL. It also gave an AUC [3, 10] of 53600 ng·h/mL, a Cmax [3, 9] of 2940 ng/mL and a Cmax [3, 10] of 3690 ng/mL. The Cτ ([3]; 50 mg once daily, three studies pooled (n = 449), geometric mean) was 1.11 µg ml^–1, the Cτ ([3]; ING111521, 10 mg once daily, geometric mean (95% CI)) was 0.168 (0.136, 0.208) µg ml^–1 and the Cτ ([3]; ING111521, 50 mg once daily, geometric mean (95% CI)) was 0.785 (0.689, 0.895) µg ml^–1. For the same molecule, the Cτ ([3]; SPRING-1, 10 mg once daily, geometric mean (95% CI)) was 0.311 (0.281, 0.345) µg ml^–1, the Cτ ([3]; SPRING-1, 25 mg once daily, geometric mean (95% CI)) was 0.530 (0.462, 0.609) µg ml^–1 and the Cτ ([3]; SPRING-1, 50 mg once daily, geometric mean (95% CI)) was 1.17 (1.04, 1.33) µg ml^–1. For the same molecule, the Cτ ([3]; SPRING-2, 50 mg once daily, geometric mean (95% CI)) was 1.10 (1.05, 1.15) µg ml^–1 and the “Relationship between DTG exposure and the safety endpoints” value [4] was “No relationship”.
